In ChEMBL document CHEMBL1212762, “In vivo activity of ceftobiprole in murine skin infections due to Staphylococcus aureus and Pseudomonas aeruginosa” (Antimicrob Agents Chemother, 2010):

Columns and labels:
Pseudomonas aeruginosa [1] = assay: Antimicrobial activity against Pseudomonas aeruginosa OC 4354 infected in immunocompromized SKH1 mouse assessed as log change in bacterial colony forming unit at 6.2 mg/kg/day, sc; format: functional; conditions: route subcutaneous
Procedure, shortened: (§1)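 Female SKH1 hairless mice made neutropenic with ip cyclophosphamide (150 mg/kg 5 days and 100 mg/kg 1 day before infection). 0.2 ml s.c. Cytodex bead (0.1% vol/vol) inoculum in BHI: OC 4351 left flank, OC 4354 right flank. Drug s.c. at 1, 3, 25, 27 h postinfection. Killed at 48 h; skin homogenised in saline, plated on TSA 18 h 37°C; Δlog CFU/g versus inoculum. 5 mice/dose, run twice.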

Zone of skin [2] = assay: fAUC (0-infinity) in immunocompetent SKH1 mouse skin at 50 mg/kg, sc; format: ADME, organism-based; set-up: dose 50 mg/kg, route subcutaneous; conditions: in vivo
Procedure, shortened: (§2)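 Female SKH1 hairless mice, immunocompetent or cyclophosphamide-neutropenic, infected s.c. with MRSA OC 8525 or P. aeruginosa OC 4354 on the Cytodex beads (left flank), sterile beads on the right. Single dose 24 h later: s.c. at the nape, or linezolid 50 mg/kg oral. Plasma and skin (DMSO homogenate) sampled over time, HPLC with diode array.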

Pseudomonas aeruginosa [3] = assay: Antimicrobial activity against Pseudomonas aeruginosa OC 4351 infected in immunocompromized SKH1 mouse assessed as lesion volume at 6.2 mg/kg/day, sc measured after 48 hrs postinfection (reference value: 2234 mm3); format: functional; conditions: route subcutaneous
[4] = Tmax in Staphylococcus aureus infected immunocompetent SKH1 mouse skin at 50 mg/kg, sc; format: ADME, organism-based, Zone of skin; set-up: dose 50 mg/kg, route subcutaneous; procedure, shortened: as §2
[5] = Half life in immunocompetent SKH1 mouse skin at 50 mg/kg, sc; format: ADME, organism-based, Zone of skin; set-up: dose 50 mg/kg, route subcutaneous; procedure, shortened: as §2
[6] = Tmax in immunocompromized SKH1 mouse skin at 50 mg/kg, sc; format: ADME, organism-based, Zone of skin; set-up: dose 50 mg/kg, route subcutaneous; procedure, shortened: as §2
Pseudomonas aeruginosa [7] = assay: Antimicrobial activity against Pseudomonas aeruginosa OC 4354 infected in immunocompromized SKH1 mouse assessed as log change in bacterial colony forming unit at 1.6 mg/kg/day, sc; format: functional; conditions: route subcutaneous; procedure, shortened: as §1
[8] = fT>MIC in Staphylococcus aureus OC 8525 infected sc dosed SKH1 mouse at 50 mg/kg, sc administered twice at 1 and 3 hrs after infection; format: functional; conditions: route subcutaneous
Pseudomonas aeruginosa [9] = assay: Antimicrobial activity against Pseudomonas aeruginosa OC 4354 infected in immunocompromized SKH1 mouse assessed as lesion volume at 6.2 mg/kg/day, sc measured after 48 hrs postinfection (reference value: 2195 mm3); format: functional; conditions: route subcutaneous
Zone of skin [10] = assay: fCmax in immunocompetent SKH1 mouse skin at 50 mg/kg, sc; format: ADME, organism-based; set-up: dose 50 mg/kg, route subcutaneous; conditions: in vivo; procedure, shortened: as §2
Zone of skin [11] = assay: fCmax in Staphylococcus aureus infected […] SKH1 mouse skin at 50 mg/kg, sc; format: ADME, organism-based; set-up: dose 50 mg/kg, route subcutaneous; conditions: in vivo
Pseudomonas aeruginosa [12] = assay: Antimicrobial activity against Pseudomonas aeruginosa OC 4351 infected in immunocompromized SKH1 mouse assessed as lesion volume at 1.6 mg/kg/day, sc measured after 48 hrs postinfection (reference value: 2234 mm3); format: functional; conditions: route subcutaneous
Pseudomonas aeruginosa [13] = assay: Antimicrobial activity against Pseudomonas aeruginosa OC 4351 infected in immunocompromized SKH1 mouse assessed as lesion volume at 100 mg/kg/day, sc measured after 48 hrs postinfection (reference value: 2234 mm3); format: functional; conditions: route subcutaneous
Pseudomonas aeruginosa [14] = assay: Antimicrobial activity against Pseudomonas aeruginosa OC 4351 infected in immunocompromized SKH1 mouse assessed as log change in bacterial colony forming unit at 100 mg/kg/day, sc; format: functional; conditions: route subcutaneous; procedure, shortened: as §1
[15] = Half life in Staphylococcus aureus infected immunocompetent SKH1 mouse skin at 50 mg/kg, sc; format: ADME, organism-based, Zone of skin; set-up: dose 50 mg/kg, route subcutaneous; procedure, shortened: as §2
Pseudomonas aeruginosa [16] = assay: Antimicrobial activity against Pseudomonas aeruginosa OC 4354 infected in immunocompromized SKH1 mouse assessed as lesion volume at 25 mg/kg/day, sc measured after 48 hrs postinfection (reference value: 2195 mm3); format: functional; conditions: route subcutaneous
Zone of skin [17] = assay: fCmax in Staphylococcus aureus infected immunocompetent SKH1 mouse skin at 50 mg/kg, sc; format: ADME, organism-based; set-up: dose 50 mg/kg, route subcutaneous; conditions: in vivo; procedure, shortened: as §2
[18] = Tmax in immunocompetent SKH1 mouse plasma at 12.5 mg/kg, sc; format: ADME, organism-based; set-up: dose 12.5 mg/kg, route subcutaneous; procedure, shortened: as §2
Staphylococcus aureus [19] = assay: Antimicrobial activity against methicillin-susceptible Staphylococcus aureus Smith OC 4172 infected in SKH1 mouse assessed as log change in bacterial colony forming unit per gram of skin tissue at 1.6 mg/kg/day, sc (reference value: 1.6 deltalog CFU); format: functional; conditions: route subcutaneous
Staphylococcus aureus [20] = assay: Antimicrobial activity against methicillin-resistant Staphylococcus aureus OC 8525 infected in SKH1 mouse assessed as log change in bacterial colony forming unit per gram of skin tissue at 1.6 mg/kg/day, sc (reference value: 0.8 deltalog CFU); format: functional; conditions: route subcutaneous
Procedure, shortened: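 Female hairless immunocompetent SKH1 mice were anaesthetised and injected s.c. with 0.2 ml Cytodex bead inoculum (0.1% vol/vol beads in BHI; 6.7–7.0 log10 CFU/mouse): MSSA OC 4172 in the left flank, MRSA OC 8525 in the right. Drug was given at 1, 3, 25 and 27 h post-infection. At 48 h, flank lesions were excised, weighed and homogenised in saline, then plated on TSA (18 h, 37°C). The value is Δlog CFU/g versus the inoculum, from 5 mice/dose, run twice and pooled.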

[21] = fT>MIC in Pseudomonas aeruginosa OC 4354 infected sc dosed SKH1 mouse at 50 mg/kg, sc administered twice at 1 and 3 hrs after infection; format: functional; conditions: route subcutaneous
Staphylococcus aureus [22] = assay: Antimicrobial activity against methicillin-susceptible Staphylococcus aureus Smith OC 4172 infected immunocompetent SKH1 mouse assessed as lesion volume at 6.2 mg/kg/day, sc measured after 48 hrs postinfection (reference value: 1181 mm3); conditions: route subcutaneous
[23] = Protein binding in mouse plasma; format: ADME, cell-free; conditions: read-out: PPB (converted)
[24] = Half life in immunocompetent SKH1 mouse plasma at 50 mg/kg, sc; format: ADME, organism-based; set-up: dose 50 mg/kg, route subcutaneous
[25] = Half life in immunocompromized SKH1 mouse plasma at 50 mg/kg, sc; format: ADME, organism-based; set-up: dose 50 mg/kg, route subcutaneous
[26] = fT>MIC in Pseudomonas aeruginosa OC 4351 infected sc dosed SKH1 mouse at 50 mg/kg, sc administered twice at 1 and 3 hrs after infection; format: functional; conditions: route subcutaneous
Zone of skin [27] = assay: fAUC (0-infinity) in Staphylococcus aureus infected immunocompromized SKH1 mouse skin at 50 mg/kg, sc; format: ADME, organism-based; set-up: dose 50 mg/kg, route subcutaneous; conditions: in vivo
Pseudomonas aeruginosa [28] = assay: Antimicrobial activity against Pseudomonas aeruginosa OC 4351 assessed as inhibition of growth by broth microdilution method; format: functional
[29] = fT>MIC in Pseudomonas aeruginosa OC 4351 infected sc dosed SKH1 mouse administered in 24 hrs dosing interval; format: functional
Plasma = assay: fCmax in immunocompetent SKH1 mouse plasma at 50 mg/kg, sc; format: ADME, organism-based; set-up: dose 50 mg/kg, route subcutaneous; conditions: in vivo; procedure, shortened: as §2
[30] = fT>MIC in Staphylococcus aureus OC 8525 infected sc dosed SKH1 mouse administered in 24 hrs dosing interval; format: functional
Procedure, shortened: (§3)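 Plasma levels came from female hairless SKH1 mice given single s.c. doses at the nape 24 h after flank s.c. infection with Cytodex beads. S. aureus work used immunocompetent mice. P. aeruginosa work used mice made neutropenic with cyclophosphamide i.p., 150 mg/kg at day −5 and 100 mg/kg at day −1. Drug assayed by HPLC with diode-array detection. Noncompartmental analysis.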

[31] = fT>MIC in Pseudomonas aeruginosa OC 4354 infected sc dosed SKH1 mouse administered in 24 hrs dosing interval; format: functional; procedure, shortened: as §3
Staphylococcus aureus [32] = assay: Antimicrobial activity against methicillin-susceptible Staphylococcus aureus OC 4172 assessed as inhibition of growth by broth microdilution method; format: functional

Which deltalog10CFU (Pseudomonas aeruginosa [1]) does the source give for `Nc1nc(/C(=N/O)C(=O)N[C@@H]2C(=O)N3C(C(=O)O)=C(/C=C4\CCN([C@@H]5CCNC5)C4=O)CS[C@H]23)ns1` [CEFTOBIPROLE] here?
Its deltalog10CFU is -0.4.

And the fAUC (Zone of skin [2])?
The fAUC was 668 µg·min/mL.

And the Activity (Pseudomonas aeruginosa [3])?
The Activity was 847 mm3.

What about the Tmax [4] of the same compound?
Its Tmax is 15 min.

What about the half-life [5] of the same compound?
The half-life was 19 min.

What about the Tmax [6] of the same compound?
Its Tmax is 15 min.

What about the deltalog10CFU (Pseudomonas aeruginosa [7]) of the same compound?
Its deltalog10CFU is 1.7.

What about the “fT>MIC” value [8] of the same compound?
The value was 3.3 h.

And the Activity (Pseudomonas aeruginosa [9])?
The Activity was 1028 mm3.

And the fCmax (Zone of skin [10])?
The fCmax was 17 µg/g.

What about the fCmax (Zone of skin [11]) of the same compound?
The fCmax was 9 µg/g.

What about the Activity (Pseudomonas aeruginosa [12]) of the same compound?
Its Activity is 1593 mm3.

What about the Activity (Pseudomonas aeruginosa [13]) of the same compound?
Its Activity is 389 mm3.

What about the deltalog10CFU (Pseudomonas aeruginosa [14]) of the same compound?
The deltalog10CFU was -1.1.

What about the half-life [15] of the same compound?
Its half-life is 15 min.

And the Activity (Pseudomonas aeruginosa [16])?
Its Activity is 580 mm3.

What about the fCmax (Zone of skin [17]) of the same compound?
Its fCmax is 13 µg/g.

What about the Tmax [18] of the same compound?
The Tmax was 7.5 min.

What about the deltalog10CFU (Staphylococcus aureus [19]) of the same compound?
Its deltalog10CFU is -1.

And the deltalog10CFU (Staphylococcus aureus [20])?
Its deltalog10CFU is 0.3.

What about the “fT>MIC” value [21] of the same compound?
The value was 2.2 h.

What about the Activity (Staphylococcus aureus [22]) of the same compound?
Its Activity is 885 mm3.

And the fraction unbound [23]?
Its fraction unbound is 0.84.

And the half-life [24]?
The half-life was 13 min.

What about the half-life [25] of the same compound?
The half-life was 13 min.

And the “fT>MIC” value [26]?
The value was 2.2 h.

What about the fAUC (Zone of skin [27]) of the same compound?
Its fAUC is 704 µg·min/mL.

What about the MIC (Pseudomonas aeruginosa [28]) of the same compound?
Its MIC is 4 µg/mL.

And the “fT>MIC” value [29]?
The value was 9.1%.

And the fCmax (Plasma)?
The fCmax was 66 µg/mL.

And the “fT>MIC” value [30]?
The value was 13.8%.

And the “fT>MIC” value [31]?
Its value is 9.1%.

And the MIC (Staphylococcus aureus [32])?
Its MIC is 0.25 µg/mL.
